Test results from paper PMC9200128 (Chemical Science, 2022).
No end group written: not given here.

Legend:
MDA-MB-231 cells = assay: Uptake of fluorescein labelled peptide, confocal microscopy; assay type: cell-based, human; conditions: 10 μM, confocal fluorescence, inside cells at 3 and 6 hours; Fig. 1d, e
MCF-10A cells = assay: Uptake of fluorescein labelled peptide, confocal microscopy; assay type: cell-based, human; conditions: 10 μM, confocal fluorescence; Fig. 1d, e
How it was run: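 MCF-10A cells were grown in 1:1 DMEM/Ham's F12 with 5% horse serum, EGF, insulin, hydrocortisone, cholera toxin and pen/strep. They were plated a day ahead at 2 × 10^5 in glass-bottom chamber dishes and exposed to fluorescein-labelled peptide (10 μM) for up to 24 h. Nuclei were stained with Hoechst 33342 and mitochondria with Rhodamine 800, then imaged by confocal microscopy over time. Data: 25 cells per field per time point, n = 5 independent experiments, mean ± SD.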

[1] = tested on: rat cardio myoblast H9C2 cells; assay: Penetration and cytotoxicity in non-malignant immortalized cells; assay type: cell-based; conditions: semi-confocal microscopy, 3h incubation; Fig. S2
[2] = tested on: human embryonic kidney 293 HEK cells; assay: as above; assay type: cell-based; conditions: semi-confocal microscopy, 3h incubation; Fig. S2
[3] = Body weight of xenograft mice during treatment; assay type: in vivo; conditions: 9 doses 5 mg kg−1, Fig. 6c
How it was run: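 MDA-MB-231 cells (3 × 10^6) injected subcutaneously into 7–8-week-old athymic nude (FOXN1NU) mice. Dosing started 28 days after inoculation and ran for 3 weeks: either 6 doses of peptide at 50 μM (0.875 mg kg−1; 17.5 microgram/mouse) or 9 doses of doxorubicin (5 mg kg−1). Body weight and tumour size were tracked throughout.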

Fl-NAF-1^44-67: NAF-1^44-67 labelled with fluorescein ({5(6)‑carboxyfluorescein}-FLGVLALLGYLAVRPFLPKKKQQK; UniProt Q8N5K1 44-67, looked up, fragment)
penetration of fluorescein-labelled peptide into MDA-MB-231 cells (MDA-MB-231 cells): preferentially penetrated MDA-MB-231 cancer cells | penetration of fluorescein-labelled peptide into MCF-10A cells (MCF-10A cells): did not permeate normal cells | entry of fluorescein-labelled peptide into H9C2 cells [1]: no entry | entry of fluorescein-labelled peptide into 293 HEK cells [2]: no entry

COc1cccc2c1C(=O)c1c(O)c3c(c(O)c1C2=O)C[C@@](O)(C(=O)CO)C[C@@H]3O[C@H]1C[C@H](N)[C@H](O)[C@H](C)O1 [doxorubicin]
body weight during treatment [3]: severe decrease in body weight
